Source: ChEMBL document CHEMBL1155616, “Ancistroealaines A and B, two new bioactive naphthylisoquinolines, and related naphthoic acids from Ancistrocladus ealaensis” (J Nat Prod, 2000)
Converted amounts (≈) assume the structure as drawn.

Columns and labels:
[1] = tested on: Trypanosoma brucei rhodesiense; assay: Antitrypanosomal activity against Trypanosoma brucei rhodesiense STIB900 by Alamar blue assay; type: functional, organism-based
How it was run: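 Bloodstream parasites were grown in Minimum Essential Medium with 2-mercaptoethanol and 15% heat-inactivated horse serum, with serial drug dilutions, for 72 h at 37 °C in 5% CO₂. Alamar Blue was then added for 2–4 h more, and fluorescence read at excitation 530 nm and emission 590 nm. Signal was expressed as % of control to give IC50.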

[2] = tested on: Trypanosoma cruzi; assay: Antitrypanosomal activity against galactosidase gene containing Trypanosoma cruzi Tulahuen C2C4 trypomastigotes in rat L6 cells after 4 days; type: functional, organism-based; conditions: Tulahuen C2C4, L6, 96 h
How it was run: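 L-6 myoblasts were seeded at 2000 cells/well in RPMI 1640 with 10% FBS and 2 mM L-glutamine. After 24 h, 5000 trypomastigotes were added with serial drug dilutions. Plates were kept at 37 °C in 5% CO₂ for 4 days. CPRG/Nonidet substrate was added and colour read at 540 nm after 2–4 h. IC50 was taken from the sigmoidal inhibition curve.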

[3] = tested on: Plasmodium falciparum; assay: Antiplasmodial activity against Plasmodium falciparum K1 in human erythrocytes by [3H]hypoxanthine uptake; type: functional, organism-based; conditions: K1, 72 h
How it was run: (§1)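 [³H]hypoxanthine incorporation assay, modified. Infected human red cells were exposed to serial drug dilutions for 48 h at 37 °C under reduced O₂ and raised CO₂. [³H]hypoxanthine was then added and incubation continued for 24 h. Cells were harvested on glass-fibre filters and counted by liquid scintillation. IC50 was taken from the sigmoidal inhibition curve. Runs were in duplicate and repeated at least once.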

[4] = Cytotoxicity against mouse peritoneal macrophages; type: cell-based, Macrophage; conditions: read-out: MIC
[5] = Cytotoxicity against rat L6 cells after 4 days; type: cell-based; conditions: read-out: MIC
How it was run: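 Uninfected L-6 myoblasts were run in the same format as the T. cruzi assay: RPMI 1640 with 10% FBS and 2 mM L-glutamine, same serial drug dilution, 37 °C, 5% CO₂. The MIC was judged microscopically after 4 days.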

[6] = tested on: Leishmania donovani; assay: Antileishmanial activity against Leishmania donovani MHOM-ET-67/L82 amastigotes in mouse peritoneal macrophages; type: functional, organism-based
How it was run: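 Mouse peritoneal macrophages in RPMI 1640 with 10% heat-inactivated FBS were infected after 24 h with amastigotes at 3:1 (parasite:macrophage). Free parasites were removed at 4 h. Drug was added the next day and cells incubated for 96 h at 37 °C in 5% CO₂. Slides were MeOH-fixed and Giemsa-stained, and the infected/noninfected ratio counted microscopically as % of control. IC50 was obtained by linear regression.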

[7] = tested on: Plasmodium falciparum; assay: Antiplasmodial activity against Plasmodium falciparum NF54 in human erythrocytes by [3H]hypoxanthine uptake; type: functional, organism-based; conditions: NF54, 72 h; how it was run: as §1

IC50 [1] | IC50 [2] | IC50 [3] | IC50 [6] | IC50 [7] | Structure (SMILES) | MCC [4] | MCC at 96 h [5]
 | 0.3 µg/mL (≈ 1.15 µM) |  |  |  | O=C(Cn1ccnc1[N+](=O)[O-])NCc1ccccc1 [BENZNIDAZOLE] |  | 
3.46 µg/mL (≈ 8.25 µM) | 2.35 µg/mL (≈ 5.6 µM) | 1.2 µg/mL (≈ 2.86 µM) | 4.1 µg/mL (≈ 9.77 µM) | 4 µg/mL (≈ 9.53 µM) | COc1cc(OC)c(-c2ccc(OC)c3c(OC)cc(C)cc23)c2c1C(C)=N[C@@H](C)C2 [ANCISTROEALAINE A] | > 30 µg/mL | > 90 µg/mL
2.03 µg/mL (≈ 4.98 µM) | 17.6 µg/mL (≈ 43.2 µM) | 0.52 µg/mL (≈ 1.28 µM) | 10 µg/mL (≈ 24.5 µM) | 0.79 µg/mL (≈ 1.94 µM) | COc1cc(OC)c2c(c1-c1ccc(O)c3c(OC)cc(C)cc13)C[C@H](C)N[C@H]2C [ANCISTROEALAINE B] | > 30 µg/mL | 90 µg/mL

Structure (SMILES) | IC50 [1] | IC50 [2] | IC50 [3] | IC50 [6] | IC50 [7] | MCC [4] | MCC at 96 h [5]
Nc1nc(N)nc(Nc2ccc([As]3SCC(CO)S3)cc2)n1 (stereo unspecified) [MELARSOPROL] | 0.0063 µg/mL |  |  |  |  |  | 
